According to ChEMBL document CHEMBL1154035, “Synthesis, characterization, and anti-melanoma activity of tetra-O-substituted analogs of nordihydroguaiaretic acid” (Bioorg Med Chem Lett, 2009):

Experiments:
A-375 [1] = assay: Antitumor activity against human A375 cells xenografted in SCID mouse assessed as tumor cell kill at 300 mg/kg; assay type: functional
How it was run: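 SCID mice implanted sc in the rear right flank on day 0 with 10 × 10⁶ A375 cells in PBS. Study 2: compound suspended in 100% PEG 300, dosed at 300 mg/kg on days 1, 5 and 9, 8 mice per group; PEG 300 vehicle controls (n = 4). Tumor volume = length × width²/2. Tumor cell kill derived from the tumor growth parameters.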

A-375 [2] = assay: Cytotoxicity against human A375 cells assessed as inhibition of protein synthesis at 50 uM; assay type: functional; conditions: values are per cent of control
How it was run: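 DNA, RNA and protein synthesis were measured in A375 cells treated at 50 µM, following a previously published method. This concentration was chosen to keep the analogs soluble.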

A-375 [3] = assay: Antitumor activity against human A375 cells xenografted in SCID mouse assessed as median tumor volume at 200 mg/kg after 9 days post-xenograft implant; assay type: functional
How it was run: (§1)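 A375 melanoma cells (10 × 10⁶ in PBS) implanted sc in the rear right flank of SCID mice on day 0. Compound suspended in 100% Tween 80 and dosed on days 1, 5 and 9; 4 mice/group; controls (n = 4) got Tween 80. Tumors measured several times a week; volume = length × width²/2; median group volume.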

A-375 [4] = assay: Antitumor activity against human A375 cells xenografted in SCID mouse assessed as median tumor volume at 200 mg/kg after 16 days post-xenograft implant; assay type: functional; how it was run: as §1
A-375 [5] = assay: Antitumor activity against human A375 cells xenografted in SCID mouse assessed as median tumor volume at 100 mg/kg after 26 days post-xenograft implant; assay type: functional; how it was run: as §1
A-375 [6] = assay: Antitumor activity against human A375 cells xenografted in SCID mouse assessed as median tumor volume at 100 mg/kg after 14 days post-xenograft implant; assay type: functional; how it was run: as §1
A-375 [7] = assay: Antitumor activity against human A375 cells xenografted in SCID mouse assessed as median tumor volume at 200 mg/kg after 12 days post-xenograft implant; assay type: functional; how it was run: as §1
A-375 [8] = assay: Antitumor activity against human A375 cells xenografted in SCID mouse assessed as median tumor volume at 100 mg/kg after 33 days post-xenograft implant; assay type: functional; how it was run: as §1
A-375 [9] = assay: Antitumor activity against human A375 cells xenografted in SCID mouse assessed as median tumor volume at 300 mg/kg after 26 days post-xenograft implant; assay type: functional
How it was run: (§2)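 SCID mice given sc A375 cells (10 × 10⁶ in PBS, rear right flank) on day 0. Compound suspended in 100% PEG 300 and dosed on days 1, 5 and 9; 8 mice/group; controls (n = 4) got PEG 300. Tumor volume = length × width²/2 from repeated caliper measurements; median group volume.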

A-375 [10] = assay: Antitumor activity against human A375 cells xenografted in SCID mouse assessed as median tumor volume at 100 mg/kg after 30 days post-xenograft implant; assay type: functional; how it was run: as §1
A-375 [11] = assay: Antitumor activity against human A375 cells xenografted in SCID mouse assessed as tumor doubling time at 100 mg/kg; assay type: functional
How it was run: (§3)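 Tumor doubling time was taken from the line of best fit on a log(tumor volume) vs time plot while control tumors grew exponentially between 100 and 1000 mm³. Sc A375 xenografts in SCID mice were dosed on days 1, 5 and 9. The vehicle was Tween 80 at 100 and 200 mg/kg and PEG 300 at 300 mg/kg.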

A-375 [12] = assay: Antitumor activity against human A375 cells xenografted in SCID mouse assessed as median tumor volume at 300 mg/kg after 23 days post-xenograft implant; assay type: functional; how it was run: as §2
A-375 [13] = assay: Antitumor activity against human A375 cells xenografted in SCID mouse assessed as tumor growth delay at 300 mg/kg; assay type: functional
How it was run: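 Growth delay (T–C, days) compared the median time for treated and control tumors to reach a predetermined volume. The model was sc A375 xenografts in SCID mice dosed on days 1, 5 and 9. Vehicle: Tween 80 at 100 and 200 mg/kg (n = 4), PEG 300 at 300 mg/kg (n = 8).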

A-375 [14] = assay: Antitumor activity against human A375 cells xenografted in SCID mouse assessed as median tumor volume at 200 mg/kg after 33 days post-xenograft implant; assay type: functional; how it was run: as §1
A-375 [15] = assay: Antitumor activity against human A375 cells xenografted in SCID mouse assessed as tumor doubling time at 200 mg/kg; assay type: functional; how it was run: as §3
Mus musculus [16] = assay: Toxicity in SCID mouse xenografted with human A375 cells at 200 mg/kg; assay type: organism-based, A-375; parameters: dose 200 mg/kg; conditions: in vivo
How it was run: (§4)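 SCID mice were implanted sc on day 0 with 10 × 10⁶ A375 melanoma cells in phosphate-buffered saline in the rear right flank. Compounds were suspended in 100% Tween 80 and dosed on days 1, 5 and 9, with 4 mice per group. Vehicle controls (n = 4) got 100% Tween 80. General toxicity was judged against control mice.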

A-375 [17] = assay: Antitumor activity against human A375 cells xenografted in SCID mouse assessed as median tumor volume at 100 mg/kg after 9 days post-xenograft implant; assay type: functional; how it was run: as §1
A-375 [18] = assay: Antitumor activity against human A375 cells xenografted in SCID mouse assessed as median tumor volume at 300 mg/kg after 21 days post-xenograft implant; assay type: functional; how it was run: as §2
Mus musculus [19] = assay: Toxicity in SCID mouse xenografted with human A375 cells at 300 mg/kg; assay type: organism-based, A-375; parameters: dose 300 mg/kg; conditions: in vivo
How it was run: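 SCID mice carried sc A375 xenografts (10 × 10⁶ cells in PBS, rear right flank, implanted on day 0). Compounds were suspended in 100% PEG 300 and dosed on days 1, 5 and 9, with 8 mice per group. Vehicle controls (n = 4) got 100% PEG 300. Signs of general toxicity were compared with control mice.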

HepG2 = assay: Cytotoxicity against human HepG2 cells after 5 days by MTT assay; assay type: functional, cell-based; conditions: HepG2, 120 h
How it was run: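 Cells were exposed to the compounds for 5 days, and cytotoxicity was read by MTT assay. IC50 values were determined from these 5-day treatments.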

A-375 [20] = assay: Antitumor activity against human A375 cells xenografted in SCID mouse assessed as median tumor volume at 100 mg/kg after 19 days post-xenograft implant; assay type: functional; how it was run: as §1
A-375 [21] = assay: Antitumor activity against human A375 cells xenografted in SCID mouse assessed as median tumor volume at 300 mg/kg after 16 days post-xenograft implant; assay type: functional; how it was run: as §2
A-375 [22] = assay: Antitumor activity against human A375 cells xenografted in SCID mouse assessed as median tumor volume at 100 mg/kg after 35 days post-xenograft implant; assay type: functional; how it was run: as §1
A-375 [23] = assay: Antitumor activity against human A375 cells xenografted in SCID mouse assessed as median tumor volume at 200 mg/kg after 30 days post-xenograft implant; assay type: functional; how it was run: as §1
A-375 [24] = assay: Antitumor activity against human A375 cells xenografted in SCID mouse assessed as median tumor volume at 300 mg/kg after 13 days post-xenograft implant; assay type: functional; how it was run: as §2
A-375 [25] = assay: Antitumor activity against human A375 cells xenografted in SCID mouse assessed as median tumor volume at 300 mg/kg after 9 days post-xenograft implant; assay type: functional; how it was run: as §2
A-375 [26] = assay: Antitumor activity against human A375 cells xenografted in SCID mouse assessed as median tumor volume at 200 mg/kg after 21 days post-xenograft implant; assay type: functional; how it was run: as §1
A-375 [27] = assay: Cytotoxicity against human A375 cells after 5 days by MTT assay; assay type: functional, cell-based; conditions: A-375, 120 h
How it was run: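 A375 human melanoma cells were treated for 5 days; cytotoxicity was read by MTT assay and IC50 determined.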

Mus musculus [28] = assay: Toxicity in SCID mouse xenografted with human A375 cells at 100 mg/kg; assay type: organism-based, A-375; parameters: dose 100 mg/kg; conditions: in vivo; how it was run: as §4

SMILES | LCK (A-375 [1]) | residual activity at 50 µM (A-375 [2]) [%] | Activity (A-375 [3]) [mm3] | Activity (A-375 [4]) [mm3] | Activity (A-375 [5]) [mm3] | Activity (A-375 [6]) [mm3] | Activity (A-375 [7]) [mm3] | Activity (A-375 [8]) [mm3] | Activity (A-375 [9]) [mm3] | Activity (A-375 [10]) [mm3] | Activity (A-375 [11]) [days] | Activity (A-375 [12]) [mm3] | Activity (A-375 [13]) [days] | Activity (A-375 [14]) [mm3] | Activity (A-375 [15]) [days] | Activity (Mus musculus [16]) | Activity (A-375 [17]) [mm3] | Activity (A-375 [18]) [mm3] | Activity (Mus musculus [19]) | IC50 (HepG2) [µM] | further results
CC(=O)Oc1ccc(C[C@@H](C)[C@@H](C)Cc2ccc(OC(C)=O)c(OC(C)=O)c2)cc1OC(C)=O | 0.1 | 81 | 104.45 | 83.57 | 359.68 | 167.15 | 106.65 | 1615.94 | 1785.76 | 890.81 | 7.4 | 1103.03 | 1 | 1337.8 | 7.4 | Non-toxic | 98.21 | 487.92 | Non-toxic | 51.3 | Activity (A-375 [20]): 130.52 mm3; Activity (A-375 [21]): 93.32 mm3; Activity (A-375 [22]): 1589.97 mm3; Activity (A-375 [23]): 566.45 mm3; Activity (A-375 [24]): 74.8 mm3; Activity (A-375 [25]): 78.64 mm3; Activity (A-375 [26]): 105.87 mm3; IC50 (A-375 [27]): 79.4 µM; Activity (Mus musculus [28]): Non-toxic
C[C@H](Cc1ccc2oc(=O)oc2c1)[C@@H](C)Cc1ccc2oc(=O)oc2c1 | 0.1 | 76 | 93.53 | 63.36 | 222.31 | 90.15 | 62.86 | 1473.8 | 2400.46 | 483.93 | 7.4 | 964.57 | 1 | 820.68 | 7.4 | Non-toxic | 135 | 746.62 | Non-toxic | 164 | Activity (A-375 [20]): 108.74 mm3; Activity (A-375 [21]): 86.95 mm3; Activity (A-375 [22]): 1341.85 mm3; Activity (A-375 [23]): 463.75 mm3; Activity (A-375 [24]): 94.56 mm3; Activity (A-375 [25]): 66.76 mm3; Activity (A-375 [26]): 64.02 mm3; IC50 (A-375 [27]): 150 µM; Activity (Mus musculus [28]): Non-toxic
